Bioassay records: PubChem BioAssay, Broad Institute
This is a sample that favours compounds with a hit; in the whole collection about 3.5% have one here.
FN deposit inh – fibronectin deposition inhibition; AH1F fibroblasts, Alexa488-fibronectin deposition fluorescence, overnight; inhibition, % at 12.6 µM; hit rate 0.086% among 350,000; AID 743247;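 active means mean inhibition across replicates of 30% or more, regardless of how many single replicates reach that level; inconclusive means mean under 30% yet at least half of replicates reach 30%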
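Test system: AH1F fibroblast monolayer depositing Alexa488-labelled fibronectin into matrix. Input: 10000 cells per well. Technique: fluorescence, ex 485 nm, em 525 nm. Buffer or medium: DMEM plus 2% serum, read in PBS. Timing: 1 h cell adhesion before compound, then overnight fibronectin incubation. Compound: single dose, pinned. Read-out basis: inhibition from reduced deposited-fibronectin fluorescence.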
PGC1a acetyl inh – modulators of PGC1a acetylation. U2OS PGC1a acetylation, AlphaScreen anti-acetyl-lysine; with virally co-expressed GCN5 acetyltransferase. inhibition, % at 15.6 µM. hit rate 0.17% among 350,000;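 active means every replicate shows inhibition of at least 40%; inconclusive means mean inhibition at least 40% but some replicate below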
PglD inh – inhibitors of Campylobacter jejuni PglD acetyltransferase | purified PglD enzyme, DTNB colorimetric CoA detection | inhibition, % at 12.5 µM | hit rate 0.098% among 360,000 | AID 602405; in the data active means inhibition above about 16%, passing the limit was not always enough; inconclusive means no clear call, values can overlap the other calls
Ecoli rRNA inh – inhibitors of bacterial rRNA selective over humanized ribosomes; GFP signal change (wild-type ribosome), % (concentration not given with the values); E. coli WT GFP vs humanized-ribosome RFP mutants, fluorescence, 24 h; stronger effect = lower value; DMSO median 0, no signal -100; hit rate 1.6% among 350,000;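 active means significant combined selectivity score with lowered wild-type GFP, culture density cut under 30%, mutant RFP and density less affected; inactive means any of these conditions unmet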
DENV2 CPE rescue – DENV2-induced cell death inhibition. DENV2-infected cells, cytopathic effect rescue, plate reader. CPE inhibition, % at 9.99 µM. hit rate 1.7% among 350,000. AID 651640; in the data active means CPE inhibition above about 20%, passing the limit was not always enough; inconclusive means no clear call, values can overlap the other calls; tested in BHK-21 cells
Env fusion inh – HIV envelope-mediated fusion inhibition | HeLa-JRFL Env/CEM21 cell fusion, luciferase | inhibition, % at 12.3 µM | hit rate 1.1% among 360,000;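 active means mean replicate inhibition score of at least 50 and every replicate individually at or above 50; inconclusive means only one of the two criteria met; inactive means mean below 50 and not all replicates reaching 50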
A number is an active result; . = inactive; ? = inconclusive; / = no result given; [ ] = another dose, or the depositor's remark.

SMILES | FN deposit inh | PGC1a acetyl inh | PglD inh | Ecoli rRNA inh | DENV2 CPE rescue | Env fusion inh
C[C@@H]1CN([C@@H](C)CO)C(=O)c2cc(NC(=O)Nc3ccc4c(c3)OCO4)ccc2O[C@@H](C)CCCCO[C@@H]1CN(C)S(=O)(=O)c1ccccc1 | . | . | . | . | . | .
O=C1CCC2c3ccc4ccccc4c3CCN12 (centres undefined) | 30.4 | . | . | / | / | .
COc1ccc(C#Cc2cnc3c(c2)C(=O)N([C@H](C)CO)C[C@@H](C)[C@H](CN(C)CC2CCOCC2)O3)cc1 | . | . | . | . | ? | .
O=C(N(c1ccccn1)c1ccccn1)C12CC3CC(CC(Cl)(C3)C1)C2 | / | . | . | . | . | 72.8
Cc1ccc(S(=O)(=O)NC(=O)C2(C)CCN2C(=O)CCc2ccc(Cl)cc2Cl)cc1 (centres undefined) | . | . | . | . | . | .
Cc1ccccc1NNC(N)=S | . | . | / | . | . | .
O=[N+]([O-])c1cc([N+](=O)[O-])c(Oc2ccc(F)cc2)cc1NN1CCCCC1 | . | . | . | . | . | .
Cc1cc(O)c(C(C)C)cc1N=Nc1ccccc1C(=O)O | . | . | . | . | . | .
CC(C)C(=O)Nc1ccc(COc2ccccc2CN(Cc2ccccc2)C(=O)OC(C)(C)C)cc1 | . | . | . | . | . | .
O/N=C/c1ccnc(SCc2ccccc2)n1 | . | / | / | -16 | . | .
CCCNC(=O)N1[C@H](C#N)[C@H](c2ccccc2)[C@@H]1CO | . | . | . | . | . | .
COc1ccc2c(CC(=O)Nc3ccccc3OC)coc2c1 | / | . | . | . | . | .
CC(C)CCN(C(=O)c1csnn1)C(C(=O)NC1CCCC1)c1ccc(F)cc1 (centres undefined) | . | / | . | . | . | 76
CC1(c2nnnn2Cc2ccccc2)CCC(=O)N1CCCn1ccnc1 (centres undefined) | . | / | / | . | 26.1 | .
CN(C)C(=O)c1ccc(-c2ccc3c(c2)[C@@H]2[C@@H](CCN2C(=O)c2cnccn2)[C@H](CO)N3)cc1 | . | . | . | . | . | /
N#C[C@H]1[C@@H](c2ccc(C3=CCCCC3)cc2)[C@@H](CO)N1S(=O)(=O)c1cccc(F)c1 | . | . | . | . | 92 | .
Cc1ccc(S(=O)(=O)N(C)C[C@H]2Oc3cc(-c4cccc(F)c4)ccc3S(=O)(=O)N([C@@H](C)CO)C[C@H]2C)cc1 | / | . | . | . | . | 69[16.7 µM]
O=C(c1ccc(F)cc1)N1CCCCN2[C@H](CO)[C@@H](c3ccc(C#CC4(O)CCCC4)cc3)[C@H]2C1 | / | . | . | . | . | /
CCOC(=O)c1cnc2ccc(OC)cc2c1NCc1ccccc1 | . | . | . | . | . | /
CC(OC(=O)c1ccc2c(c1)NC(=O)CS2)C(=O)c1ccc(F)cc1 (centres undefined) | . | . | . | . | . | 59
CCCCNc1ccc2c(c1)OC[C@@H](CC(C)C)NS2(=O)=O | . | / | / | . | . | /
N#CC(Sc1ccccn1)c1ccc(Cl)cc1Cl (centres undefined) | . | / | / | -20.9 | . | .
O=S(=O)(NCCC1CC1(Cl)Cl)c1ccc(Cl)cc1 (centres undefined) | . | / | / | -48 | . | .
C[C@H]1CN([C@@H](C)CO)C(=O)c2cccc(NC(=O)c3cnccn3)c2O[C@@H]1CN(C)Cc1ccc2c(c1)OCO2 | / | . | . | . | 24 | .
O=C(N/N=C/c1cccn1-c1ccc([N+](=O)[O-])cc1)c1cccnc1 | . | . | . | . | 115.8 | .
N#C[C@H]1[C@@H](c2ccc(C#CC3CCCC3)cc2)[C@H](CO)N1S(=O)(=O)c1ccccc1 | . | . | . | . | 21 | .
COc1ccc(NC(=O)Nc2cccc3c2O[C@@H](CN(C)S(=O)(=O)c2ccc(Cl)cc2)[C@@H](C)CN([C@H](C)CO)C3=O)cc1 | / | . | . | / | . | .
CCCNC(=O)Nc1ccc2c(c1)C(=O)N(C)C[C@H](OC)[C@H](C)CN(C)[C@H](C)CO2 | . | . | . | . | 38.3 | .
